# Laboratory results as given in ChEMBL document CHEMBL1671716, “Antimicrobial susceptibility patterns for recent clinical isolates of anaerobic bacteria in South Korea” (2010).
# Tests used:
# [1] = tested on: Peptostreptococcus anaerobius; assay: Antimicrobial activity against Peptostreptococcus anaerobius after 48 hrs by agar dilution method; assay type: functional
# Method in brief: (§1)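 CLSI agar dilution (M11-A7); inoculum 10^5 CFU applied by replicator; plates incubated anaerobically 48 h at 37°C. For piperacillin-tazobactam, tazobactam held constant at 4 μg/ml.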
# [2] = tested on: Prevotella bivia; assay: Antimicrobial activity against Prevotella bivia after 48 hrs by agar dilution method; assay type: functional; method in brief: as §1
# [3] = tested on: Phocaeicola vulgatus; assay: Antimicrobial activity against Bacteroides vulgatus assessed as percent resistant isolates after 48 hrs by agar dilution method; assay type: functional
# Method in brief: (§2)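 CLSI agar dilution on recent Korean clinical anaerobe isolates. Inoculum 10^5 CFU per spot by replicator. Plates incubated in an anaerobic chamber at 37°C for 48 h. For piperacillin plus tazobactam, tazobactam was held constant at 4 μg/ml. Resistance and susceptibility rates derived from MICs.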
# [4] = tested on: Eggerthella lenta; assay: Antimicrobial activity against Eubacterium lentum assessed as percent resistant isolates after 48 hrs by agar dilution method; assay type: functional; method in brief: as §2
# [5] = tested on: Bacteroides caccae; assay: Antimicrobial activity against Bacteroides caccae assessed as percent resistant isolates after 48 hrs by agar dilution method; assay type: functional; method in brief: as §2
# [6] = tested on: Bacteroides ovatus; assay: Antimicrobial activity against Bacteroides ovatus after 48 hrs by agar dilution method; assay type: functional
# Method in brief: (§3)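 MICs on clinical anaerobe isolates by the CLSI agar dilution method. Inoculum of 10^5 CFU applied with a Steers replicator. Plates incubated 48 h at 37°C in an anaerobic chamber.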
# [7] = tested on: Fusobacterium varium; assay: Antimicrobial activity against Fusobacterium varium after 48 hrs by agar dilution method; assay type: functional; method in brief: as §1
# [8] = tested on: Actinomyces naeslundii; assay: Antimicrobial activity against Actinomyces naeslundii assessed as percent resistant isolates after 48 hrs by agar dilution method; assay type: functional; method in brief: as §2
# [9] = tested on: Phocaeicola vulgatus; assay: Antimicrobial activity against Bacteroides vulgatus assessed as percent susceptible isolates after 48 hrs by agar dilution method; assay type: functional
# [10] = tested on: Bacteroides ovatus; assay: Antimicrobial activity against Bacteroides ovatus assessed as percent resistant isolates after 48 hrs by agar dilution method; assay type: functional; method in brief: as §2
# [11] = tested on: Clostridioides difficile; assay: Antimicrobial activity against Clostridium difficile assessed as percent susceptible isolates after 48 hrs by agar dilution method; assay type: functional
# [12] = tested on: Clostridioides difficile; assay: Antimicrobial activity against Clostridium difficile assessed as percent resistant isolates after 48 hrs by agar dilution method; assay type: functional
# [13] = tested on: Bacteroides thetaiotaomicron; assay: Antimicrobial activity against Bacteroides thetaiotaomicron assessed as percent resistant isolates after 48 hrs by agar dilution method; assay type: functional; method in brief: as §2
# [14] = tested on: Finegoldia magna; assay: Antimicrobial activity against Finegoldia magna after 48 hrs by agar dilution method; assay type: functional; method in brief: as §1
# [15] = tested on: Schaalia meyeri; assay: Antimicrobial activity against Actinomyces meyeri after 48 hrs by agar dilution method; assay type: functional; method in brief: as §3
# [16] = tested on: Bifidobacterium adolescentis; assay: Antimicrobial activity against Bifidobacterium adolescentis assessed as percent resistant isolates after 48 hrs by agar dilution method; assay type: functional; method in brief: as §2
# [17] = tested on: Peptostreptococcus anaerobius; assay: Antimicrobial activity against Peptostreptococcus anaerobius assessed as percent susceptible isolates after 48 hrs by agar dilution method; assay type: functional; method in brief: as §2
# [18] = tested on: Actinomyces naeslundii; assay: Antimicrobial activity against Actinomyces naeslundii after 48 hrs by agar dilution method; assay type: functional; method in brief: as §3
# [19] = tested on: Prevotella buccae; assay: Antimicrobial activity against Prevotella buccae assessed as percent susceptible isolates after 48 hrs by agar dilution method; assay type: functional, Segatella buccae; method in brief: as §1
# [20] = tested on: Actinomyces israelii; assay: Antimicrobial activity against Actinomyces israelii assessed as percent susceptible isolates after 48 hrs by agar dilution method; assay type: functional
# [21] = tested on: Parvimonas micra; assay: Antimicrobial activity against Peptostreptococcus micros assessed as percent susceptible isolates after 48 hrs by agar dilution method; assay type: functional; method in brief: as §2
# [22] = tested on: Bifidobacterium adolescentis; assay: Antimicrobial activity against Bifidobacterium adolescentis after 48 hrs by agar dilution method; assay type: functional; method in brief: as §3
# [23] = tested on: Actinomyces israelii; assay: Antimicrobial activity against Actinomyces israelii after 48 hrs by agar dilution method; assay type: functional; method in brief: as §3
# [24] = tested on: Actinomyces israelii; assay: Antimicrobial activity against Actinomyces israelii assessed as percent resistant isolates after 48 hrs by agar dilution method; assay type: functional; method in brief: as §2
# [25] = tested on: Bacteroides thetaiotaomicron; assay: Antimicrobial activity against Bacteroides thetaiotaomicron assessed as percent susceptible isolates after 48 hrs by agar dilution method; assay type: functional
# [26] = tested on: Clostridioides difficile; assay: Antimicrobial activity against Clostridium difficile after 48 hrs by agar dilution method; assay type: functional
# [27] = tested on: Finegoldia magna; assay: Antimicrobial activity against Finegoldia magna assessed as percent resistant isolates after 48 hrs by agar dilution method; assay type: functional; method in brief: as §2
# [28] = tested on: Prevotella intermedia; assay: Antimicrobial activity against Prevotella intermedia assessed as percent resistant isolates after 48 hrs by agar dilution method; assay type: functional; method in brief: as §2
# [29] = tested on: Eubacterium sp.; assay: Antimicrobial activity against Eubacterium sp. after 48 hrs by agar dilution method; assay type: functional; method in brief: as §1
# [30] = tested on: Clostridium perfringens; assay: Antimicrobial activity against Clostridium perfringens assessed as percent susceptible isolates after 48 hrs by agar dilution method; assay type: functional
# [31] = tested on: Schaalia odontolytica; assay: Antimicrobial activity against Actinomyces odontolyticus after 48 hrs by agar dilution method; assay type: functional; method in brief: as §3
# [32] = tested on: Prevotella intermedia; assay: Antimicrobial activity against Prevotella intermedia assessed as percent susceptible isolates after 48 hrs by agar dilution method; assay type: functional; method in brief: as §1
# [33] = tested on: Eubacterium sp.; assay: Antimicrobial activity against Eubacterium sp. assessed as percent resistant isolates after 48 hrs by agar dilution method; assay type: functional; method in brief: as §2
# [34] = tested on: Parabacteroides distasonis; assay: Antimicrobial activity against Bacteroides distasonis assessed as percent susceptible isolates after 48 hrs by agar dilution method; assay type: functional
# [35] = tested on: Finegoldia magna; assay: Antimicrobial activity against Finegoldia magna assessed as percent susceptible isolates after 48 hrs by agar dilution method; assay type: functional; method in brief: as §1
# [36] = tested on: Anaerococcus prevotii; assay: Antimicrobial activity against Anaerococcus prevotii assessed as percent resistant isolates after 48 hrs by agar dilution method; assay type: functional; method in brief: as §2
# [37] = tested on: Hoylesella oralis; assay: Antimicrobial activity against Prevotella oralis assessed as percent susceptible isolates after 48 hrs by agar dilution method; assay type: functional
# Method in brief: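 CLSI agar dilution MIC testing of clinical isolates. 10^5 CFU spotted by replicator, plates incubated 48 h at 37°C in an anaerobic chamber. Susceptibility rates derived from the MICs.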
# [38] = tested on: Schaalia meyeri; assay: Antimicrobial activity against Actinomyces meyeri assessed as percent resistant isolates after 48 hrs by agar dilution method; assay type: functional; method in brief: as §2
# [39] = tested on: Clostridium perfringens; assay: Antimicrobial activity against Clostridium perfringens after 48 hrs by agar dilution method; assay type: functional
# [40] = tested on: Eubacterium sp.; assay: Antimicrobial activity against Eubacterium sp. assessed as percent susceptible isolates after 48 hrs by agar dilution method; assay type: functional; method in brief: as §1
# [41] = tested on: Bacteroides fragilis; assay: Antimicrobial activity against Bacteroides fragilis after 48 hrs by agar dilution method; assay type: functional; method in brief: as §3
# [42] = tested on: Bacteroides thetaiotaomicron; assay: Antimicrobial activity against Bacteroides thetaiotaomicron after 48 hrs by agar dilution method; assay type: functional; method in brief: as §3
# [43] = tested on: Bacteroides fragilis; assay: Antimicrobial activity against Bacteroides fragilis assessed as percent resistant isolates after 48 hrs by agar dilution method; assay type: functional; method in brief: as §2
# [44] = tested on: Parabacteroides distasonis; assay: Antimicrobial activity against Bacteroides distasonis after 48 hrs by agar dilution method; assay type: functional; method in brief: as §3
# [45] = tested on: Hoylesella oralis; assay: Antimicrobial activity against Prevotella oralis after 48 hrs by agar dilution method; assay type: functional; method in brief: as §1
compound,measurement,setting,value
CCC[C@@H]1C[C@@H](C(=O)N[C@@H]([C@H]2O[C@H](SC)[C@H](O)[C@@H](O)[C@H]2O)[C@H](C)Cl)N(C)C1 [CLINDAMYCIN],MIC50,[1],0.125 µg/mL
same,MIC90,[1],64 µg/mL
same,MIC50,[2],≤ 0.06 µg/mL
same,MIC90,[2],128 µg/mL
same,Activity,[3],68%
same,Activity,[4],15%
same,Activity,[5],68%
same,MIC50,[6],> 128 µg/mL
same,MIC90,[6],> 128 µg/mL
same,MIC,[7],0.06 µg/mL
same,Activity,[8],15%
same,Activity,[9],16%
same,Activity,[10],68%
same,Activity,[11],8%
same,Activity,[12],83%
same,Activity,[13],68%
same,MIC50,[14],0.25 µg/mL
same,MIC90,[14],64 µg/mL
same,MIC,[15],0.06 µg/mL
same,MIC50,[15],0.06 µg/mL
same,MIC90,[15],> 128 µg/mL
same,Activity,[16],8%
same,Activity,[17],77%
same,MIC,[18],0.06 µg/mL
same,MIC50,[18],0.06 µg/mL
same,MIC90,[18],> 128 µg/mL
same,Activity,[19],50%
same,Activity,[20],85%
same,Activity,[21],23%
same,MIC,[22],0.06 µg/mL
same,MIC50,[22],0.06 µg/mL
same,MIC90,[22],> 128 µg/mL
same,MIC,[23],0.06 µg/mL
same,MIC50,[23],0.06 µg/mL
same,MIC90,[23],> 128 µg/mL
same,Activity,[24],15%
same,Activity,[25],16%
same,MIC50,[26],64 µg/mL
same,MIC90,[26],128 µg/mL
same,Activity,[27],13%
same,Activity,[28],0%
same,MIC,[29],0.06 µg/mL
same,MIC50,[29],0.06 µg/mL
same,MIC90,[29],> 128 µg/mL
same,Activity,[30],80%
same,MIC,[31],0.06 µg/mL
same,MIC50,[31],0.06 µg/mL
same,MIC90,[31],> 128 µg/mL
same,Activity,[32],100%
same,Activity,[33],15%
same,Activity,[34],16%
same,Activity,[35],73%
same,Activity,[36],40%
same,Activity,[37],50%
same,Activity,[38],15%
same,MIC50,[39],2 µg/mL
same,MIC90,[39],4 µg/mL
same,Activity,[40],85%
same,MIC50,[41],0.5 µg/mL
same,MIC90,[41],> 128 µg/mL
same,MIC50,[42],> 128 µg/mL
same,MIC90,[42],> 128 µg/mL
same,Activity,[43],33%
same,MIC50,[44],> 128 µg/mL
same,MIC90,[44],> 128 µg/mL
same,MIC50,[45],≤ 0.06 µg/mL
same,MIC90,[45],128 µg/mL
